In ChEMBL document CHEMBL4130384, “Design, synthesis and biological evaluation of novel 2-methoxyestradiol analogs as dual selective estrogen receptor modulators (SERMs) and antiangiogenic agents” (Eur J Med Chem, 2017):
Active and inactive are the calls of the source. The calls are words filed in the database; no cut-off is given here.

Legend:
HepG2 = experiment: Antiproliferative activity against human HepG2 cells after 48 hrs by MTT assay; format: functional, cell-based; conditions: HepG2, 48 h
Method in brief: (§1)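 Cells grown in RPMI1640 with 10% FBS and penicillin/streptomycin at 37 °C, 5% CO2. Seeded at 1 × 10^5/mL, grown 24 h, then exposed to compound at 1 × 10^-4 to 1 × 10^-7 mol/L for 48 h. Controls received medium with 1% DMSO. MTT 4 h, formazan dissolved in DMSO, absorbance at 490 nm; IC50 derived.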

MCF7 [1] = experiment: Antiproliferative activity against human MCF7 cells after 48 hrs by MTT assay; format: functional, cell-based; conditions: MCF7, 48 h; method in brief: as §1
Ishikawa [2] = experiment: Antiproliferative activity against human Ishikawa cells assessed as suppression of proliferation at 10 uM after 48 hrs by MTT assay relative to control; format: functional
Ishikawa [3] = experiment: Antiproliferative activity against human Ishikawa cells after 48 hrs by MTT assay; format: functional, cell-based; method in brief: as §1
PC-3 = experiment: Antiproliferative activity against human PC3 cells after 48 hrs by MTT assay; format: functional, cell-based; conditions: PC-3, 48 h; method in brief: as §1
HUVEC = experiment: Antiproliferative activity against HUVEC after 48 hrs by MTT assay; format: functional, cell-based; conditions: Homo sapiens; method in brief: as §1
MCF7 [4] = experiment: Effect on AIM2 mRNA expression in human MCF7 cells at 2 uM by RT-PCR method; format: functional, cell-based
Method in brief: (§2)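 AIM2 mRNA, an ER-independent reference transcript, measured in treated MCF-7 cells by real-time PCR. Normalized to GAPDH and quantified by the ΔΔCT method. Mean ± SD, n = 3.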

MCF7 [5] = experiment: Cell cycle arrest in human MCF7 cells assessed as S phase accumulation at 2 uM after 6 hrs by propidium iodide staining based flow cytometry (reference value: 33.14%); format: functional
Method in brief: (§3)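 MCF-7 cells plated at 3 × 10^5 per well and left overnight, then treated in serum-free medium with a DMSO reference control. Cells fixed in 70% ice-cold ethanol, washed in PBS, stained with propidium iodide at 4 °C. Flow cytometry gave percentages in G1, S and G2/M phases. Mean ± SEM of three independent experiments.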

MCF7 [6] = experiment: Cell cycle arrest in human MCF7 cells assessed as G2/M phase accumulation after 6 hrs by propidium iodide staining based flow cytometry; format: functional; method in brief: as §3
MCF7 [7] = experiment: Cell cycle arrest in human MCF7 cells assessed as S phase accumulation at 1 uM after 6 hrs by propidium iodide staining based flow cytometry (reference value: 33.14%); format: functional; method in brief: as §3
Chorioallantoic membrane [8] = experiment: In vivo antiangiogenic activity in chicken fertilized egg chorioallantoic membrane at 40 uM after 72 hrs; format: functional, organism-based; conditions: Gallus gallus
Method in brief: (§4)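 Fertilized eggs incubated 7 days at 37 °C, 5% CO2, with saturated humidity. A ~1 cm2 shell window exposed the CAM. Compounds in DMSO were applied on sterile methyl cellulose filter papers placed on the CAM, with PBS as blank. Window taped shut, eggs incubated 72 h at 37 °C, 60% relative humidity.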

MCF7 [9] = experiment: Cell cycle arrest in human MCF7 cells assessed as G2/M phase accumulation at 2 uM after 6 hrs by propidium iodide staining based flow cytometry (reference value: 22.46%); format: functional; method in brief: as §3
MCF7 [10] = experiment: Cell cycle arrest in human MCF7 cells assessed as G2/M phase accumulation at 1 uM after 6 hrs by propidium iodide staining based flow cytometry (reference value: 22.46%); format: functional; method in brief: as §3
MCF7 [11] = experiment: Cell cycle arrest in human MCF7 cells assessed as G0/G1 phase accumulation at 2 uM after 6 hrs by propidium iodide staining based flow cytometry (reference value: 42.62%); format: functional; method in brief: as §3
MCF7 [12] = experiment: Effect on AIM2 mRNA expression in human MCF7 cells at 0.5 to 2 uM by RT-PCR method; format: functional, cell-based; method in brief: as §2
Chorioallantoic membrane [13] = experiment: In vivo antiangiogenic activity in chicken fertilized egg chorioallantoic membrane after 72 hrs; format: functional, organism-based; conditions: Gallus gallus; method in brief: as §4
MCF7 [14] = experiment: Cell cycle arrest in human MCF7 cells assessed as G0/G1 phase accumulation at 1 uM after 6 hrs by propidium iodide staining based flow cytometry (reference value: 42.62%); format: functional; method in brief: as §3
[15] = molecular target: T1, Estrogen receptor (Homo sapiens) (UniProt P03372); experiment: Inhibition of estrogen receptor in human MCF7 cells assessed as inhibition of estradiol-induced PgR mRNA expression by RT-PCR method relative to control; format: cell-based
T1 sequence (whole entry): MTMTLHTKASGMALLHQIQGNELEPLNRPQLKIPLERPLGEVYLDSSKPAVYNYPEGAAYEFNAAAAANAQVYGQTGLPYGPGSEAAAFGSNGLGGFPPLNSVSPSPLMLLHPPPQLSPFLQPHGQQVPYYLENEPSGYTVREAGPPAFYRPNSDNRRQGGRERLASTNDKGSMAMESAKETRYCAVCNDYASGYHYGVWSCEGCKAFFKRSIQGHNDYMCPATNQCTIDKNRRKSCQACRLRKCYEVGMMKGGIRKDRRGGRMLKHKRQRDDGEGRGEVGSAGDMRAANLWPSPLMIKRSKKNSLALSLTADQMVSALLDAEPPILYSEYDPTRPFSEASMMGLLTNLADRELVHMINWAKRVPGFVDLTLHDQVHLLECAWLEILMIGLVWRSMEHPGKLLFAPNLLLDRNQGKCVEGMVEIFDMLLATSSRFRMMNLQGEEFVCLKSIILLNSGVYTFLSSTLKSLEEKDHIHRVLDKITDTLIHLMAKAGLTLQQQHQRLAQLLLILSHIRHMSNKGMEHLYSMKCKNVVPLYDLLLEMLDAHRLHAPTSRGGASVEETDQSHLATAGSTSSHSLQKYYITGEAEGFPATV
Method in brief: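 MCF-7 cells stimulated with 10 nM E2 and co-treated with compound. PgR mRNA measured by real-time PCR, normalized to GAPDH and quantified by the ΔΔCT method. The 10 nM E2 level was set as 100%. Mean ± SD, n = 3.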

SMILES | IC50 (HepG2) | IC50 (MCF7 [1]) | Activity (Ishikawa [2]) | IC50 (Ishikawa [3]) | IC50 (PC-3) | IC50 (HUVEC) | Activity (MCF7 [4]) | Activity (MCF7 [5]) | Activity (MCF7 [6]) | Activity (MCF7 [7]) | Activity (Chorioallantoic membrane [8]) | Activity (MCF7 [9]) | Activity (MCF7 [10]) | Activity (MCF7 [11]) | Activity (MCF7 [12]) | Activity (Chorioallantoic membrane [13]) | Activity (MCF7 [14]) | inhibition [15]
COc1ccc2c(c1)CC[C@@H]1[C@@H]2[C@H](OC(=O)c2ccc(NC(=O)CN3CCCC3)cc2)C[C@]2(C)[C@@H](OC)CC[C@@H]12 | 8.64 µM | 13.7 µM | Active | 4.79 µM | 10.6 µM | 3.69 µM |  |  |  |  |  |  |  |  |  |  |  | 
COc1cc2c(cc1O)CC[C@@H]1[C@@H]2CC[C@]2(C)[C@@H](O)CC[C@@H]12 [2-METHOXYESTRADIOL] | 11 µM | 6.01 µM | Active | 8.96 µM | 12.3 µM | 14.2 µM |  |  |  |  |  |  |  |  |  |  |  | 
COc1ccc2c(c1)CC[C@@H]1[C@@H]2[C@H](OC(=O)c2ccc(NC(=O)CN3CCN(C)CC3)cc2)C[C@]2(C)[C@@H](OC)CC[C@@H]12 | 8.12 µM | 12.9 µM | Active | 7.52 µM | 18.1 µM | 5.88 µM |  |  |  |  |  |  |  |  |  |  |  | 
CC/C(=C(\c1ccccc1)c1ccc(OCCN(C)C)cc1)c1ccccc1 [TAMOXIFEN] |  |  | -60.1% |  |  |  | inactive |  |  |  |  |  |  |  |  |  |  | 
C[C@]12C[C@@H](OC(=O)c3ccc(NC(=O)CN4CCCC4)cc3)[C@@H]3c4ccc(O)cc4CC[C@H]3[C@@H]1CC[C@@H]2O | 21.1 µM | 34.7 µM | Active | 17.3 µM | 39.1 µM | 36.1 µM |  |  |  |  |  |  |  |  |  |  |  | 
COc1cc2c(cc1OC)[C@@H]1[C@@H](CC2)[C@@H]2CC[C@H](OC)[C@@]2(C)C[C@H]1OC(=O)c1ccc(NC(=O)CN2CCN(C)CC2)cc1 | 5.22 µM | 4.33 µM | Active | 5.55 µM | 4.29 µM | 4.85 µM |  | 33.77% | Dose-dependent effect | 31.14% | Active | 49.19% | 44.06% | 17.78% | inactive | Dose-dependent effect | 25.95% | Dose-dependent effect
COCOc1ccc2c(c1)CC[C@@H]1[C@@H]2[C@H](OC(=O)c2ccc(NC(=O)CN3CCN(C)CC3)cc2)C[C@]2(C)[C@@H](OCOC)CC[C@@H]12 | 2.73 µM | 4.06 µM | Active | 7.75 µM | 2.85 µM | 5.23 µM |  | 34.57% | Dose-dependent effect | 34.82% | Active | 51.41% | 41.9% | 14.63% | inactive | Dose-dependent effect | 21.47% | Dose-dependent effect
COc1cc2c(cc1OC)[C@@H]1[C@@H](CC2)[C@@H]2CC[C@H](OC)[C@@]2(C)C[C@H]1OC(=O)c1ccc(NC(=O)CN2CCCC2)cc1 | 3.05 µM | 15 µM | Active | 5.51 µM | 3.74 µM | 2.63 µM |  |  |  |  |  |  |  |  |  |  |  | 
COCOc1ccc2c(c1)CC[C@@H]1[C@@H]2[C@H](OC(=O)c2ccc(NC(=O)CN3CCCC3)cc2)C[C@]2(C)[C@@H](OCOC)CC[C@@H]12 | 25.4 µM | 14.3 µM | Active | 7.3 µM | 17.1 µM | 9.28 µM |  |  |  |  |  |  |  |  |  |  |  | 
COc1cc2c(cc1OC)[C@@H]1[C@@H](CC2)[C@@H]2CC[C@H](OC)[C@@]2(C)C[C@H]1OC(=O)c1ccc(NC(=O)CN(C)C)cc1 | 1.78 µM | 28.2 µM | Active | 6.32 µM | 8.94 µM | 5.88 µM |  |  |  |  |  |  |  |  |  |  |  | 
COCOc1ccc2c(c1)CC[C@@H]1[C@@H]2[C@H](OC(=O)c2ccc(NC(=O)CN(C)C)cc2)C[C@]2(C)[C@@H](OCOC)CC[C@@H]12 | 23.5 µM | 28 µM | Active | 28.5 µM | 17.6 µM | 17.7 µM |  |  |  |  |  |  |  |  |  |  |  | 
CN1CCN(CC(=O)Nc2ccc(C(=O)O[C@@H]3C[C@]4(C)[C@@H](O)CC[C@H]4[C@@H]4CCc5cc(O)ccc5[C@H]43)cc2)CC1 | 15.1 µM | 29.6 µM | Active | 9.66 µM | 19.4 µM | 37 µM |  |  |  |  |  |  |  |  |  |  |  | 
CN(C)CC(=O)Nc1ccc(C(=O)O[C@@H]2C[C@]3(C)[C@@H](O)CC[C@H]3[C@@H]3CCc4cc(O)ccc4[C@H]32)cc1 | 8.92 µM | 47.2 µM | Active | 37.5 µM | 23.4 µM | 32 µM |  |  |  |  |  |  |  |  |  |  |  | 
COc1ccc2c(c1)CC[C@@H]1[C@@H]2[C@H](OC(=O)c2ccc(NC(=O)CN(C)C)cc2)C[C@]2(C)[C@@H](OC)CC[C@@H]12 | 3.42 µM | 34.3 µM | Active | 15.6 µM | 6.49 µM | 6.97 µM |  |  |  |  |  |  |  |  |  |  |  | 
